From ChEMBL document CHEMBL1153427, “1-Sulfonyl-4-acylpiperazines as selective cannabinoid-1 receptor (CB1R) inverse agonists for the treatment of obesity” (J Med Chem, 2009)

How the values were obtained:
[1] = molecular target: T1, Cannabinoid receptor 1 (Homo sapiens, UniProt P21554); assay: Displacement of [3H]CP-55940 from human recombinant CB1R expressed in CHO cells; format: cell-based
Method in brief: (§1)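 Radioligand competition used 0.5 nM [³H]CP55940 with recombinant human CB1R-CHO or CB2R-CHO membranes. Bound and free ligand were separated by filtration, and IC₅₀ came from nonlinear curve fitting.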

[2] = molecular target: Voltage-gated inwardly rectifying potassium channel KCNH2 (Homo sapiens, UniProt Q12809); assay: Inhibition of human ERG by MK-0499 binding assay
Voltage-gated inwardly rectifying potassium channel KCNH2, sequence (Q12809 whole entry): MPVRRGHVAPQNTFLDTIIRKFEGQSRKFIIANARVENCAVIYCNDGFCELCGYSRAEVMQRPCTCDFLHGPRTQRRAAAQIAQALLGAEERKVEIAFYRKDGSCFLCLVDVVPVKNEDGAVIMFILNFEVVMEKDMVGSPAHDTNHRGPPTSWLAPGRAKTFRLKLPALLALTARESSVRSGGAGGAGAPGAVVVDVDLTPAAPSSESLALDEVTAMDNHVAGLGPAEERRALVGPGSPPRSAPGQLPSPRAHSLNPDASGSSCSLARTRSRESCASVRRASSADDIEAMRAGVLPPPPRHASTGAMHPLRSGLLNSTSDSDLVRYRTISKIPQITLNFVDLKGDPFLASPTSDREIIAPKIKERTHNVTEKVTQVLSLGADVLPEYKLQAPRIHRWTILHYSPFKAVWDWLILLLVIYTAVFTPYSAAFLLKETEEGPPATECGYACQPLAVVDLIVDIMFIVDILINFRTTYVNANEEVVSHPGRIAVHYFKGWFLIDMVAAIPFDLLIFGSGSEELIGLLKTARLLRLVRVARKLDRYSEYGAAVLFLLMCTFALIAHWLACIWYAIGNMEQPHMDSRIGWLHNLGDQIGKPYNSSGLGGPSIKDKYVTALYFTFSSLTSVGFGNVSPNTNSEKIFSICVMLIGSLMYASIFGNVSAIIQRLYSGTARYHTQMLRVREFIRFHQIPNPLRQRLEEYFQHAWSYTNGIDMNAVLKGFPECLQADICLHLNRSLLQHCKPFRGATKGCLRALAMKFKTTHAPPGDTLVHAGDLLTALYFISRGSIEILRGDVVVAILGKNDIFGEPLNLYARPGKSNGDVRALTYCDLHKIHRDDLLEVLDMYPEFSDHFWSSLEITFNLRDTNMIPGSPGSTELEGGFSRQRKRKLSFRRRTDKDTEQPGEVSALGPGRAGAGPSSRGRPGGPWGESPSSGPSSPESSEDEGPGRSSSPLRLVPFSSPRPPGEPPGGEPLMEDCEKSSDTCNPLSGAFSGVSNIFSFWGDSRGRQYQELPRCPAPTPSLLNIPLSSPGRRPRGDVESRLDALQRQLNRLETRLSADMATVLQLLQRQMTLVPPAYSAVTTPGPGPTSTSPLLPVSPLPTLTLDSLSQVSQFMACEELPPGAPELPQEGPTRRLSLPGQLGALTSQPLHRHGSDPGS

[3] = molecular target: Cannabinoid receptor 2 (Homo sapiens, UniProt P34972); assay: Displacement of [3H]CP-55940 from human recombinant CB2R expressed in CHO cells; format: cell-based; method in brief: as §1
Cannabinoid receptor 2, sequence (P34972 whole entry): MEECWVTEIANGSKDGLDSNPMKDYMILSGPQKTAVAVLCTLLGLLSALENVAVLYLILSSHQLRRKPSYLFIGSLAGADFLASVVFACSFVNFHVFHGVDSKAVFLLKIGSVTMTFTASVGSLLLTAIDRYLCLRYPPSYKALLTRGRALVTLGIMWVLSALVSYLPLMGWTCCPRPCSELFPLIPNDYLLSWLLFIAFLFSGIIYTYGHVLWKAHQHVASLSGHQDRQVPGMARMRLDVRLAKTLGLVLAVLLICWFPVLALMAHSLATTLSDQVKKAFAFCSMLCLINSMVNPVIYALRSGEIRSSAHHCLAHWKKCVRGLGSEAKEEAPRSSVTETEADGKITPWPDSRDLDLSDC

[4] = test system: Rattus norvegicus; assay: Reduction of body weight in diet induced obese Sprague-Dawley rat at 3 mg/kg, po; format: functional
Method in brief: (§2)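 Male DIO rats were acclimated at least 3 days in an automated food-intake system, where computer-linked balances logged grams of food eaten every 5 min. They were fed milled MHF diet throughout. Compound or vehicle (10% Tween-80 in water) was given by oral gavage 1 h before dark-cycle onset. Overnight food intake and body-weight change were measured against vehicle, with significance set at P < 0.05.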

[5] = Half life in Sprague-Dawley rat at 1 mg/kg, iv and 2 mg/kg, po; format: ADME, organism-based; settings: in vivo
Method in brief: (§3)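 Male Sprague-Dawley rats received 1 mpk intravenously or 2 mpk orally. Blood was drawn at various time points into lithium heparin and centrifuged, and plasma was stored at -70 °C. Plasma was extracted by protein precipitation and analysed by LC-MS/MS.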

[6] = test system: Rattus norvegicus; assay: Reduction of overnight food intake in diet induced obese Sprague-Dawley rat at 3 mg/kg, po; format: functional; parameters: scale not given: the % may be the effect or the level left; method in brief: as §2
[7] = Bioavailability in Sprague-Dawley rat at 1 mg/kg, iv and 2 mg/kg, po; format: ADME, organism-based; settings: in vivo; method in brief: as §3
[8] = molecular target: T1, Cannabinoid receptor 1; assay: Displacement of [3H]SR141716 from human recombinant CB1R expressed in CHO cells; format: cell-based
[9] = molecular target: T1, Cannabinoid receptor 1; assay: Agonist activity at human recombinant CB1R expressed in CHO cells assessed as inhibition of forskolin-stimulated cAMP level; format: functional, cell-based
Method in brief: (§4)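 Recombinant CB1R-CHO cells were incubated with test compound across a range of concentrations, plus forskolin and the phosphodiesterase inhibitor IBMX. Buffer was Earle's balanced salt solution with 5 mM MgCl₂, 10 mM HEPES pH 7.3 and 1 mg/mL BSA, for 30 min at room temperature, with cAMP read out.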

[10] = Volume of distribution at steady state in Sprague-Dawley rat at 1 mg/kg, iv and 2 mg/kg, po; format: ADME, organism-based; settings: in vivo, read-out: Vdss; method in brief: as §3
[11] = molecular target: T2, Cannabinoid receptor 1 (Rattus norvegicus, UniProt P20272); assay: Displacement of [3H]CP-55940 from rat recombinant CB1R expressed in CHO cells; format: cell-based
T2 sequence (P20272 whole entry): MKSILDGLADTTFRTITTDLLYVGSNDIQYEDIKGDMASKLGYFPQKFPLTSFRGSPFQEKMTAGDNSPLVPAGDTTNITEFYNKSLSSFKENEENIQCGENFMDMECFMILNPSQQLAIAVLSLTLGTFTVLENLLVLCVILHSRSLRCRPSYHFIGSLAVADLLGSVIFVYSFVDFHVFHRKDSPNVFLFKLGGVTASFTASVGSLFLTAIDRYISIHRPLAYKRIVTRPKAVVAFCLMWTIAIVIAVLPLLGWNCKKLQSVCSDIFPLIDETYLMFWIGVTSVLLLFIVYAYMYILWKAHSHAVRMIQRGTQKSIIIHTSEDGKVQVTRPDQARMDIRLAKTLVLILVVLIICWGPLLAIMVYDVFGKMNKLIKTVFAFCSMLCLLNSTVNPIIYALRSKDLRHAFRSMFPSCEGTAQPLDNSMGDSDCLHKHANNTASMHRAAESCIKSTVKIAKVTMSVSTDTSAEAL

[12] = molecular target: T2, Cannabinoid receptor 1; assay: Antagonist activity at rat recombinant CB1R expressed in CHO cells assessed as inhibition of methanandamide-stimulated cAMP level; format: functional, cell-based
Method in brief: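 Antagonist mode of the forskolin-stimulated cAMP assay in CB1R-CHO cells. Methanandamide at 300 nM was the agonist challenge, and IC₅₀ was determined across test-compound concentrations. Percent inhibition was also recorded at a single 2 µM test concentration.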

[13] = molecular target: T2, Cannabinoid receptor 1; assay: Agonist activity at rat recombinant CB1R expressed in CHO cells assessed as inhibition of forskolin-stimulated cAMP level; format: functional, cell-based; method in brief: as §4
[14] = molecular target: T2, Cannabinoid receptor 1; assay: Displacement of [3H] SR-141716 from rat recombinant CB1R expressed in CHO cells; format: cell-based
[15] = Ratio of drug level in brain to plasma in Sprague-Dawley rat at 1 mg/kg, iv and 2 mg/kg, po over 0.25 to 4 hrs; format: ADME, organism-based
Method in brief: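 Male Sprague-Dawley rats got 1 mpk iv for brain penetration and were euthanised by CO₂ 1 h later. Whole brain was frozen on dry ice, and blood was taken by cardiac puncture into lithium heparin. PK arms were dosed 1 mpk iv and 2 mpk po, with blood sampled at several time points. Plasma and brain homogenate were extracted by protein precipitation and analysed by LCMS².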

[16] = Plasma clearance in Sprague-Dawley rat at 1 mg/kg, iv and 2 mg/kg, po; format: ADME, organism-based; method in brief: as §3
[17] = molecular target: T1, Cannabinoid receptor 1; assay: Inverse agonist activity at human recombinant CB1R expressed in CHO cells assessed as increase in forskolin-stimulated cAMP level; format: functional, cell-based; method in brief: as §4
[18] = Ratio of drug level in brain to plasma in Sprague-Dawley rat at 1 mg/kg, iv and 2 mg/kg, po after 4 hrs; format: ADME, organism-based
[19] = molecular target: Cytochrome P450 3A4 (Homo sapiens, UniProt P08684); assay: Inhibition of CYP3A4; format: ADME
Cytochrome P450 3A4, sequence (P08684 whole entry): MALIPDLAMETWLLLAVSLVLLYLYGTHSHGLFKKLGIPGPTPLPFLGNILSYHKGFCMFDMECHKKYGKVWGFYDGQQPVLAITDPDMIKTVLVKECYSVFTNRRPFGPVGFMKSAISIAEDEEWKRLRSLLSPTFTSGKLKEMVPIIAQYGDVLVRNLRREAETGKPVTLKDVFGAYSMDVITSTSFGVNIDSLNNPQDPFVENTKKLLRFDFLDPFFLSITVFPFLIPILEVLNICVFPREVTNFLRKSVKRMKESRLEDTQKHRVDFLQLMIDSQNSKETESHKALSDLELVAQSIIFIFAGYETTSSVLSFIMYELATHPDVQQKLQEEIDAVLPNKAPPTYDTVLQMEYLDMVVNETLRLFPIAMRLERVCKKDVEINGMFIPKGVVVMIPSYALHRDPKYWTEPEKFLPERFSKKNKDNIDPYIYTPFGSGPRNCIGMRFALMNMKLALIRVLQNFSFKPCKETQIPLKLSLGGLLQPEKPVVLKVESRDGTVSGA

[20] = Plasma clearance in dog; format: ADME, organism-based, Canis lupus familiaris
[21] = Bioavailability in dog; format: ADME, organism-based, Canis lupus familiaris; settings: in vivo
[22] = molecular target: Cytochrome P450 2C9 (Homo sapiens, UniProt P11712); assay: Inhibition of CYP2C9; format: ADME
Cytochrome P450 2C9, sequence (P11712 whole entry): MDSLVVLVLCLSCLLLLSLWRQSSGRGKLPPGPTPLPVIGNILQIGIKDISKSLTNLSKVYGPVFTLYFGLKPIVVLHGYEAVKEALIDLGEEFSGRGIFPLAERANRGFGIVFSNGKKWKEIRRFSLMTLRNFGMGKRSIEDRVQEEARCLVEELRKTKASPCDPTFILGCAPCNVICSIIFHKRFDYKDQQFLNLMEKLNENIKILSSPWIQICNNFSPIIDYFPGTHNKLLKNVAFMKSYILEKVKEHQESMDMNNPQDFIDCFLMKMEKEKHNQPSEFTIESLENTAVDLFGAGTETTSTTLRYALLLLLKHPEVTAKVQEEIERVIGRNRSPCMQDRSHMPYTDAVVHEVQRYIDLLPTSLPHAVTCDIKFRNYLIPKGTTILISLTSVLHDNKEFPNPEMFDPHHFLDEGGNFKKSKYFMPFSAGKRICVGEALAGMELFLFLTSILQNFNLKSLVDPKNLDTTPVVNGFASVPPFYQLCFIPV

[23] = Volume of distribution at steady state in dog; format: ADME, organism-based, Canis lupus familiaris; settings: in vivo, read-out: Vdss
[24] = Half life in rhesus monkey; format: ADME, organism-based, Macaca mulatta; settings: in vivo
[25] = organism: Rattus norvegicus; assay: Reduction of overnight food intake in diet induced obese Sprague-Dawley rat assessed as minimal effective dose; format: functional; settings: feed or water, read-out: MED; method in brief: as §2
[26] = Cmax in Sprague-Dawley rat at 1 mg/kg, iv and 2 mg/kg, po; format: ADME, organism-based; settings: in vivo; method in brief: as §3
[27] = Plasma clearance in rhesus monkey; format: ADME, organism-based, Macaca mulatta
[28] = Volume of distribution at steady state in rhesus monkey; format: ADME, organism-based, Macaca mulatta; settings: in vivo, read-out: Vdss
[29] = Cmax in dog; format: ADME, organism-based, Canis lupus familiaris; settings: in vivo
[30] = Cmax in rhesus monkey; format: ADME, organism-based, Macaca mulatta; settings: in vivo
[31] = Half life in dog; format: ADME, organism-based, Canis lupus familiaris; settings: in vivo
[32] = Oral bioavailability in rhesus monkey; format: ADME, organism-based, Macaca mulatta; settings: in vivo
[33] = molecular target: T3, Cytochrome P450 2C8 (Homo sapiens, UniProt P10632); assay: Inhibition of CYP2C8; format: ADME
T3 sequence (P10632 whole entry): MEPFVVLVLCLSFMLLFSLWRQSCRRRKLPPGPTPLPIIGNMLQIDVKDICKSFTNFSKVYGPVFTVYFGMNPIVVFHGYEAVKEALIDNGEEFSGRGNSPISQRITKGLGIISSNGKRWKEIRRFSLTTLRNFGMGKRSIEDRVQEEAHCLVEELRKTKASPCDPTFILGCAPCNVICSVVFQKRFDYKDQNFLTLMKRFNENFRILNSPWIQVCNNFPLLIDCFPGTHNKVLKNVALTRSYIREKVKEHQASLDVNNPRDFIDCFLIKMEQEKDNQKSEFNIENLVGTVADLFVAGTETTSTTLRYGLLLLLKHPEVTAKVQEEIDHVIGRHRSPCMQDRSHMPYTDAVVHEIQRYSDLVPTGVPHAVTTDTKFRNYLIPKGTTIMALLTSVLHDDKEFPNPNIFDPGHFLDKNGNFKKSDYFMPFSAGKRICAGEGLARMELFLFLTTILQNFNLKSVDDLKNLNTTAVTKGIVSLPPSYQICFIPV

T1 sequence (P21554 whole entry): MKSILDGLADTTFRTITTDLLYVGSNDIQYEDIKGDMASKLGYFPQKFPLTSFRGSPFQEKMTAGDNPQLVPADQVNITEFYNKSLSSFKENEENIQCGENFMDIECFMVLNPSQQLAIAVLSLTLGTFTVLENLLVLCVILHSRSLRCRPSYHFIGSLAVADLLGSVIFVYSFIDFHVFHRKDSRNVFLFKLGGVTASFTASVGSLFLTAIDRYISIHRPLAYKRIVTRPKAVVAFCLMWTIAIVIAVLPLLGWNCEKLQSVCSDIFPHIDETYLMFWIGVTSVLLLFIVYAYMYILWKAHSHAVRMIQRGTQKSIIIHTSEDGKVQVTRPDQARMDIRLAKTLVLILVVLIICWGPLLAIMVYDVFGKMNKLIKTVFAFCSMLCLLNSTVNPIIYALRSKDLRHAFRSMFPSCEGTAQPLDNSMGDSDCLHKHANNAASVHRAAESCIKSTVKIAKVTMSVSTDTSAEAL

O=C([C@@H]1C[C@H]1c1ccc(C(F)(F)F)cc1)N1CCN(S(=O)(=O)c2cc(-c3ccn[nH]3)cc(C(F)(F)F)c2)CC1
IC50 [1]: 0.3 nM | IC50 [2]: 500 nM | IC50 [3]: > 10000 nM | Activity [4]: -10 g

O=C([C@@H]1C[C@H]1c1ccc(C(F)(F)F)cc1)N1CCN(S(=O)(=O)c2cc(C3CC3)cc(C(F)(F)F)c2)CC1
half-life [5]: 22 h | Activity [6]: -59% | bioavailability [7]: 74% | IC50 [1]: 0.3 nM | IC50 [8]: 0.1 nM | EC50 [9]: 5.8 nM | Vd [10]: 5.4 L/kg | IC50 [11]: 2.2 nM | IC50 [12]: 9.2 nM | IC50 [3]: > 10000 nM | EC50 [13]: 3.4 nM | Activity [4]: -14 g | IC50 [14]: 0.2 nM | Kp [15]: 0.8 | clearance [16]: 3.7 mL/min/kg | EC50 [17]: 5.8 nM | Kp at 4 h [18]: 0.3

O=C(Cc1ccc(C(F)(F)F)cc1)N1CCN(S(=O)(=O)c2cc(C3CC3)cc(C(F)(F)F)c2)CC1
Activity [6]: -40% | IC50 [1]: 1.2 nM | IC50 [8]: 0.5 nM | IC50 [11]: 27 nM | IC50 [12]: 1.9 nM | IC50 [3]: > 10000 nM | EC50 [13]: 0.6 nM | Activity [4]: -2 g | IC50 [14]: 11 nM | Kp [15]: 1.1 | EC50 [17]: 1 nM

O=C(c1ccc(C(F)(F)F)cc1)N1CCN(S(=O)(=O)c2cc(C3CC3)cc(C(F)(F)F)c2)CC1
half-life [5]: 19 h | Activity [6]: -14% | bioavailability [7]: 47% | IC50 [1]: 58 nM | IC50 [8]: 47 nM | EC50 [9]: 1.3 nM | Vd [10]: 2.7 L/kg | IC50 [11]: 175 nM | IC50 [12]: 77 nM | EC50 [13]: 4.4 nM | Activity [4]: 8 g | IC50 [14]: 227 nM | Kp [15]: 0.8 | clearance [16]: 1.9 mL/min/kg

O=C([C@@H]1C[C@H]1c1ccc(C(F)(F)F)cc1)N1CCN(S(=O)(=O)c2cc(-c3nnc[nH]3)cc(C(F)(F)F)c2)CC1
half-life [5]: 3.8 h | IC50 [19]: 4700 nM | bioavailability [7]: 31% | clearance [20]: 1.4 mL/min/kg | bioavailability [21]: 26% | IC50 [1]: 0.2 nM | IC50 [22]: 6000 nM | Vd [23]: 1.1 L/kg | half-life [24]: 2 h | minimal effective dose [25]: 0.3 mg/kg | Vd [10]: 3.8 L/kg | Cmax [26]: 190 nM | clearance [27]: 14.6 mL/min/kg | Vd [28]: 2.5 L/kg | IC50 [3]: > 10000 nM | Cmax [29]: 210 nM | Cmax [30]: 3 nM | half-life [31]: 8.6 h | Activity [4]: -14 g | bioavailability [32]: < 2% | clearance [16]: 23.7 mL/min/kg | IC50 [33]: 15000 nM | Kp at 4 h [18]: 0.2

O=C([C@@H]1C[C@H]1c1ccc(C(F)(F)F)cc1)N1CCN(S(=O)(=O)c2cc(C(O)C(F)(F)F)cc(C(F)(F)F)c2)CC1 (mixture of isomers)
IC50 [1]: 1.5 nM | IC50 [2]: 60 nM | IC50 [3]: > 10000 nM | Activity [4]: -8 g
